Bioassay records as filed in PubChem BioAssay.
KCNK9 inh: KCNK9 potassium channel inhibitors, primary screen, HEK293 cells, thallium flux | actives 1.2% (n = 310,000) | B-score at 10 µM | FluxOR thallium flux fluorescence; stronger effect = lower value | Potassium channel subfamily K member 9 (Homo sapiens), Q9NPC2;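 active = ratio B-score over 3 SD below the library mean, with starting fluorescence within 5 SD of its mean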;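 note: negative B-score means less thallium flux so channel inhibition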
KCNQ1 pot: potentiators or activators of KCNQ1 channel, primary screen, cell-based, thallium flux, high-throughput. CHO-K1 KCNQ1, thallium flux FluxOR fluorescence; stronger effect = higher value. B-score at 10 µM. actives 0.35% (n = 310,000). AID 2648, 2010;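 active = fluorescence ratio B-score, a plate-corrected score, at least three library SD, with initial intensity B-score within 5 SD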
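Assay system: CHO-K1 cells stably expressing KCNQ1; Medium: assay buffer with matched DMSO; Also added: K+/Tl+ depolarizing stimulus; Dosing: single dose; Timing: dye 90 min, compound 20 min, room temperature; Measured by: kinetic FluxOR thallium fluorescence, 10-s 1-Hz baseline, 110-s post-stimulus read; Read-out: peak-minus-minimum fluorescence over initial fluorescence, negative-control normalized, B-scored.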
KCNK3 block: human KCNK3 channel inhibitors, primary screen, CHO cells, FluxOR thallium flux, B-score; B-score at 10 µM; FluxOR fluorescence; stronger effect = lower value; actives 0.84% (n = 340,000); Potassium channel subfamily K member 3 (Homo sapiens), O14649;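 active = B-score under library mean minus 4 SD, starting fluorescence ratio at most library mean plus 5 SD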;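 note: more negative B-score means stronger inhibition of thallium flux through KCNK3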
hERG protect: hERG rescue from dofetilide block, primary screen, cell-based, CHO-hERG, FluxOR thallium flux, dofetilide IC70 | activation (rescue from dofetilide block), less the hit threshold, % at 10 µM | actives 0.51% (n = 310,000) | dofetilide IC70 present;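 active = activation above the mean of controls blocked by dofetilide plus 5 SD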;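 note: thallium influx through hERG after potassium depolarization seen as dye fluorescence rise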
Target sequence (Q12809 whole entry, looked up): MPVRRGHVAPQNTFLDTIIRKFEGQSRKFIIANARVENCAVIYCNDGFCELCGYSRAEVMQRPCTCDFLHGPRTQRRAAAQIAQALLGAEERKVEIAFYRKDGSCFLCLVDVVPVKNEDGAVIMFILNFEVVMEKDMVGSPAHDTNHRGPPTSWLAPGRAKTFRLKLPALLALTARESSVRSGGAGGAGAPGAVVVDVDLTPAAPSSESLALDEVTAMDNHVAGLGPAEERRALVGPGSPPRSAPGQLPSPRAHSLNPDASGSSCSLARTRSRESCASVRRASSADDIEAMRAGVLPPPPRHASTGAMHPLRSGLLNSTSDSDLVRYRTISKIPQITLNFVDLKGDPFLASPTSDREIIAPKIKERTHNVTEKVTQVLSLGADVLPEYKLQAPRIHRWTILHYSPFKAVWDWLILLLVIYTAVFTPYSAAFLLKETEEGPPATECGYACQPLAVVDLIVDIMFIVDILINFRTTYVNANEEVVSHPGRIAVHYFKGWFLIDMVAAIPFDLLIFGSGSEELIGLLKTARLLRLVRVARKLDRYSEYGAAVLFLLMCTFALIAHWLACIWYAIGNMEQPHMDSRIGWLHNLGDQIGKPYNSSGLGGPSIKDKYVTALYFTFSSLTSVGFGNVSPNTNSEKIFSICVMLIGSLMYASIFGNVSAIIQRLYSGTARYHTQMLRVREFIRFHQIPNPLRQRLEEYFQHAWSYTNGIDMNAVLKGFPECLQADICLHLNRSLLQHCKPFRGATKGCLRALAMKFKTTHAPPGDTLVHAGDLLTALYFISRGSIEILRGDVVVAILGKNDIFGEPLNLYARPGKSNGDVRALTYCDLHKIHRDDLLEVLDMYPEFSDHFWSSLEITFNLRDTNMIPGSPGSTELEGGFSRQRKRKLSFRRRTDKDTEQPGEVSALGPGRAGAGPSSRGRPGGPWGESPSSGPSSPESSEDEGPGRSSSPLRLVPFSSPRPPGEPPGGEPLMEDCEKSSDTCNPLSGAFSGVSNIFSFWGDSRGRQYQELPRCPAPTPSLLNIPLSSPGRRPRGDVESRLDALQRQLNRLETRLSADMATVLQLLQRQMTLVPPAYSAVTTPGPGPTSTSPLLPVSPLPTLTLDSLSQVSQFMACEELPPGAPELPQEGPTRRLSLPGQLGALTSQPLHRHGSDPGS
KCNQ1 block: inhibitors of human KCNQ1 channel, primary screen, cell-based, thallium flux, high-throughput. CHO-K1 KCNQ1, FluxOR thallium flux fluorescence; stronger effect = higher value. actives 1.3% (n = 310,000). AID 2642, 2010. Potassium voltage-gated channel subfamily KQT member 1 (Homo sapiens), P51787. B-score at 10 µM;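 active = compounds whose thallium flux B-score, printed positive for inhibition, exceeds three library SD while starting fluorescence stays within three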;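 note: channel opened by potassium depolarization with thallium stimulus after 20 min compound exposure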
Kir21 inh: inhibitors of mouse Kir2.1 inward-rectifier potassium channel; Inward rectifier potassium channel 2 (Mus musculus), P35561; HEK293-Kir2.1, FluxOR thallium flux fluorescence; stronger effect = lower value; B-score at 10 µM; actives 0.85% (n = 310,000); AID 1672, 2009;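 active = fluorescence ratio B-score at or below minus 3 SD of library scores, with starting-brightness B-score within 2 SD, cut at about -4.2 in these data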;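 note: channel flux triggered by added potassium and thallium sulfate stimulus; B-score of peak minus minimum fluorescence over baseline after thallium stimulus; more negative B-score means stronger Kir2.1 block with less thallium influx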
A number is an active result; . = inactive; / = no result shown. Shown are actives, neighbours in structure and some others; about 3.8% of the full set was active somewhere.

SMILES	KCNK9 inh	KCNQ1 pot	KCNK3 block	hERG protect	KCNQ1 block	Kir21 inh
Cc1cccc(-c2noc(CN(C)C(=O)COc3ccccc3)n2)c1	.	.	.	.	.	.
COc1ccc(C(=O)Nc2ccc(NC(C)=O)cc2)cc1S(=O)(=O)N1CCCCC1C (stereo not given)	/	/	.	/	/	/
Oc1c(Br)cc(Br)cc1/C=N/c1nccs1	/	/	.	/	/	/
O=C(Nc1ccccc1N1CCCC1)c1ccccc1F	.	.	.	.	.	.
COc1ccc2nc(N=Nc3ccc(O)c4ccccc34)sc2c1	.	18	.	11	.	.
CCc1ccc(O)c(CNCCNCc2cc(CC)ccc2O)c1	.	.	.	.	.	-11
Cc1ccc(NC(=O)c2cc3cc(OC(F)(F)F)ccc3[nH]2)cc1	.	.	/	.	6	.
COC(=O)CCC(=O)N1CCCC(C(=O)c2ccc(Cl)cc2C)C1 (stereo not given)	.	.	.	.	.	.
c1ccc(C2c3[nH]c4ccccc4c3CCN2Cc2cccn2-c2ccccn2)nc1 (stereo not given)	.	.	.	.	.	.
C[C@H](CO)N1C[C@H](C)[C@@H](CN(C)Cc2ccncc2)Oc2c(NS(=O)(=O)c3cccs3)cccc2C1=O	/	/	.	/	/	/
Cc1c(-c2cc[n+]([O-])cc2)oc2ccc(Br)cc2c1=O	.	.	/	4.9	.	.
N#Cc1ccccc1Sc1ccccc1C(=O)NCC(c1ccco1)N1CCCC1 (stereo not given)	.	.	.	.	.	.
Cc1ccc(NC(=S)NC(=O)c2ccc(Br)o2)c(C)c1	.	.	.	.	.	.
Cc1cc(C)nc(S/C=C/C(=O)c2ccccc2F)n1	.	.	.	.	.	.
O=C(NCCCN1CCCC1=O)C1CCC(CNS(=O)(=O)c2ccc(Cl)cc2)CC1 (stereo not given)	.	.	.	.	.	.
CCOC(=O)CN1CC(C)(C)N(CC(=O)OCC)CC1(C)C	/	/	.	/	/	/
O=C(Nc1nc(-c2ccc(S(=O)(=O)N3CCCC3)cc2)cs1)c1cccs1	/	/	-11	/	/	/
Cc1cc(C)c(C#N)c(SCc2ccccc2C)n1	.	.	.	.	.	.
Cc1ccc(COc2ccc(CNCCCN3CCCCCC3=O)cc2)cc1	.	.	.	.	.	-5.1
COc1ccc(CC2=CC(=O)c3ccccc3C2=O)cc1	.	.	.	.	8	.
CCCCNC(=S)NC(=O)c1ccc([N+](=O)[O-])cc1	.	10	.	.	.	.
Cc1ccc(NC(=O)c2sccc2-n2cccc2)c(C)c1	-8.09	.	.	.	.	.
CCC(Oc1ccccc1)C(=O)Nc1ccccc1OC (stereo not given)	.	.	.	.	.	.
Cc1ccc(-c2nnc(N3CCCCC3)c3ccccc23)cc1	.	.	.	.	.	.
O=C1/C(=C/c2ccccc2F)SC(=S)N1CCC(=O)N1CCCCC1CCO (stereo not given)	.	.	.	.	.	.
SMILES	KCNK9 inh	KCNQ1 pot	KCNK3 block	hERG protect	KCNQ1 block	Kir21 inh
CCOc1cccc(OCCOCCOc2ccccc2C(C)=O)c1	.	.	.	.	.	.
COc1ccccc1-n1cnc2sc(C)c(C)c2c1=O	.	.	.	6.0	.	.
CCOC(=O)c1c(NC(=O)C(C)NCc2ccco2)sc2c1CCC(C)C2 (stereo not given)	.	.	.	.	6	.
CN(Cc1ccccc1)C(=S)NC(=O)c1cccs1	.	39	.	.	.	.
O=C(c1ccc(-c2ccc(Cl)cc2)o1)N1CCN(c2ccc([N+](=O)[O-])cc2Cl)CC1	.	.	.	.	7	.
CC(OC(=O)CCC(=O)c1ccc(F)cc1)C(=O)NC1CCCCC1C (stereo not given)	.	.	.	.	.	.
COC(=O)c1nn(-c2ccccc2)c(Cl)c1/C=N/O	.	.	.	.	.	.
COc1ccc(CN(C)C(=O)c2ccc(OCC(=O)Nc3cccc(C(F)(F)F)c3)c(OC)c2)c(OC)c1	.	.	.	.	.	.
CC12CCC(=O)C=C1CCC1C2C(O)CC2(C)C1CCC2(O)C(=O)CO (stereo not given)	.	.	.	.	.	.
COc1ccccc1C(=O)NCC(=O)NNc1ncnc(N)c1[N+](=O)[O-]	.	.	/	.	.	.
O=C(O)C(Cc1ccccc1)N1C(=O)c2c(Cl)c(Cl)c(Cl)c(Cl)c2C1=O (stereo not given)	.	.	.	.	6	.
Cc1cccc(Cn2c(O)c(N=NC(=S)Nc3ccccc3F)c3ccccc32)c1	.	8	.	27	.	.
CN(CC(=O)NCCc1ccccc1)CC(=O)Nc1cccc(F)c1	/	/	.	/	/	/
O=C(c1ccc(S(=O)(=O)N2CCCC2)cc1)N1CCN(c2cccc(Cl)c2)CC1	.	9	.	.	.	.
CCOc1ccc(CCNC(=O)c2ccc(CS(=O)Cc3ccc(Cl)cc3)o2)cc1 (stereo not given)	.	.	.	.	.	.
NS(=O)(=O)c1ccc(NC(=S)NCc2cccs2)cc1	.	.	.	6.6	.	.
CCn1c(C)c(C(C)=O)c(N2CCCCC2)nc1=S	.	.	.	.	.	.
Cc1ccccc1OC(=O)n1c(=S)oc2cc(Cl)ccc21	.	10	.	.	.	.
CN(C(=S)NC(=O)c1ccccc1Br)C1CCCCC1	.	13	.	.	.	.
CC1(c2ccc3c(c2)OCCO3)NC(=O)N(CC(=O)Nc2ccccc2SCC#N)C1=O (stereo not given)	/	/	.	/	/	/
CCN1C(=O)/C(=C/c2cn(-c3ccccc3)nc2-c2cccnc2)SC1=S	/	/	-10.3	/	/	/
CN(C)S(=O)(=O)N(Cc1ccc(Br)cc1)c1ccccc1	-7.4	.	.	.	.	.
COc1cccc(CN(C)C(=O)c2ccc(OCC(=O)Nc3cccc(C(F)(F)F)c3)c(OC)c2)c1	.	.	.	.	9	.
CC(=O)Nc1ccc(S(=O)(=O)N2CCC(NC(=O)C(Cc3ccccc3F)NC(C)=O)CC2)cc1 (stereo not given)	.	.	.	.	.	.
CN=C(C)c1c(O)c2ccccc2oc1=O	.	.	.	4.9	.	.
